Calls of active or inactive are those of the source. No cut-off for these calls is given here.
How the values were obtained:
[1] = target: T1, Son of sevenless homolog 1 (Homo sapiens, UniProt Q07889); assay: Activation of human recombinant N-terminal His6-tagged SOS1 (564 to 1049 residues) expressed in BL21-RIL Escherichia coli assessed as SOS1-RAS complex formation by measuring exchange of GTP to BODIPY-GDP measured every 3 secs for 30 mins by nucleotide exchange assay
T1 sequence (Q07889 whole entry): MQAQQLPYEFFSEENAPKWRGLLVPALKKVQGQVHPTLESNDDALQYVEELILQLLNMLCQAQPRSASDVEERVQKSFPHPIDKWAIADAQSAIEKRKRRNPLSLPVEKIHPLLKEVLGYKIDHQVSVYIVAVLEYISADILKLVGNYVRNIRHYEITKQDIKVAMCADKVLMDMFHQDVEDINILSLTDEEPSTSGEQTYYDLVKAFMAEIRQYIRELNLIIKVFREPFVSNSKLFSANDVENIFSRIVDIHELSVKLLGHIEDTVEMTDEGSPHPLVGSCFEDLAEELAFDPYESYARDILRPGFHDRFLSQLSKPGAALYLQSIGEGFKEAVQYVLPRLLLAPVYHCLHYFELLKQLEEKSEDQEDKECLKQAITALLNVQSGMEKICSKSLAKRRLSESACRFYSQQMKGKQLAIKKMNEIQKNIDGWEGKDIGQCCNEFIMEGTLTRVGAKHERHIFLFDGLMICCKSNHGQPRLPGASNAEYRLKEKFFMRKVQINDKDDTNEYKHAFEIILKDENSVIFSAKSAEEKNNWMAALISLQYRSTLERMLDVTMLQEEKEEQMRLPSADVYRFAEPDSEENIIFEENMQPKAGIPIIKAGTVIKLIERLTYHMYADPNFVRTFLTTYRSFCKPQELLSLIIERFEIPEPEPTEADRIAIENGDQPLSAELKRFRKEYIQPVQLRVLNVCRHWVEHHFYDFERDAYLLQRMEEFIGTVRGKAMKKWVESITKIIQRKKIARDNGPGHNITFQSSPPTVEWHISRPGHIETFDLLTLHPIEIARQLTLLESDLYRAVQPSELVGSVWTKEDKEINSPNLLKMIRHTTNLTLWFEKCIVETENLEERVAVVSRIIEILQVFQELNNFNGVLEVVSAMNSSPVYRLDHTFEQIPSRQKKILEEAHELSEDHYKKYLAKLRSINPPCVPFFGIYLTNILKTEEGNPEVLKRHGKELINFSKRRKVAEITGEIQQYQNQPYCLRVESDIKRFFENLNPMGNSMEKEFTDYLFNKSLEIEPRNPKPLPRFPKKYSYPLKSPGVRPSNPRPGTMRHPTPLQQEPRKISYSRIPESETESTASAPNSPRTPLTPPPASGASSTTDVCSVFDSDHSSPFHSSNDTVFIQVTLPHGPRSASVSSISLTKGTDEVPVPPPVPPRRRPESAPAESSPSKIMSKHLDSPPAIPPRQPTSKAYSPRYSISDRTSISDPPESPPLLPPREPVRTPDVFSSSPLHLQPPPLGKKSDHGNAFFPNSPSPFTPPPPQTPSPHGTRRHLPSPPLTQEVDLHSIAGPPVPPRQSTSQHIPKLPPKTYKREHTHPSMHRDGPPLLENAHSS

[2] = target: T1, Son of sevenless homolog 1; assay: Binding affinity to human recombinant N-terminal His6-tagged SOS1 (564 to 1049 residues) expressed in BL21-RIL Escherichia coli by fluorescent probe S2 based fluorescence polarization anisotrophy saturation binding assay
[3] = target: T2, Son of sevenless homolog 1 (Homo sapiens) (UniProt Q07889); assay: Activation of human recombinant N-terminal His6-tagged SOS1 (564 to 1049 residues) expressed in BL21-RIL Escherichia coli assessed as SOS1-RAS complex formation by measuring exchange of GTP to BODIPY-GDP measured every 3 secs for 30 mins by nucleotide exchange assay relative to control; set-up: concentration or dose not given beside the values
T2 sequence (whole entry): T1 sequence (Q07889 whole entry)

[4] = target: T1, Son of sevenless homolog 1; assay: Binding affinity to human recombinant N-terminal His6-tagged SOS1 (564 to 1049 residues) expressed in BL21-RIL Escherichia coli by fluorescent probe S1 based fluorescence polarization anisotrophy saturation binding assay
How it was run: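 SOS1cat (aa 564–1049) was titrated in a 12-point, 2-fold series from 10 μM top against 50 nM fluorescein-labeled probe. Buffer was 20 mM Tris-HCl pH 7.5, 50 mM NaCl, 1 mM magnesium chloride, with 20 min at room temperature in the dark. Anisotropy was read and Kd reported as mean ± SD of at least three independent experiments.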

[5] = target: T2, Son of sevenless homolog 1 (Homo sapiens); assay: Biphasic activity at of SOS1 in human HeLa cells expressing wild type KRAS assessed as reduction in ERK1/2 T202/Y204 phosphorylation at 1.5 to 100 uM (higher range) incubated for 30 mins by In-cell Western assay; assay type: cell-based
[6] = target: T2, Son of sevenless homolog 1 (Homo sapiens); assay: Biphasic activity at of SOS1 in human HeLa cells expressing wild type KRAS assessed as induction of ERK1/2 T202/Y204 phosphorylation at 1.5 to 100 uM (lower range) incubated for 30 mins by In-cell Western assay; assay type: cell-based
[7] = target: T2, Son of sevenless homolog 1 (Homo sapiens); assay: Activation of SOS1 in human NCI-H727 cells expressing KRAS G12V mutant assessed as induction of ERK1/2 T202/Y204 phosphorylation at 1.5 to 100 uM (higher range) incubated for 30 mins by In-cell Western assay; assay type: cell-based
[8] = target: T2, Son of sevenless homolog 1 (Homo sapiens); assay: Activation of SOS1 in human NCI-H727 cells expressing KRAS G12V mutant assessed as induction of ERK1/2 T202/Y204 phosphorylation at 1.5 to 100 uM (lower range) incubated for 30 mins by In-cell Western assay; assay type: cell-based
[9] = target: T1, Son of sevenless homolog 1; assay: Activation of SOS1 in human HeLa cells expressing wild type KRAS assessed as induction of ERK1/2 T202/Y204 phosphorylation incubated for 30 mins by In-cell Western assay; assay type: cell-based
[10] = target: Son of sevenless homolog 1 (Homo sapiens, UniProt Q07889); assay: Activation of SOS1 in human NCI-H727 cells expressing KRAS G12V mutant assessed as induction of ERK1/2 T202/Y204 phosphorylation incubated for 30 mins by In-cell Western assay; assay type: cell-based

Row | Compound | EC50 [1] [µM] | Activity [3] [%] | further results
1 | Cc1cc2ncn(Cc3ccc(F)c(Cl)c3)c2cc1C | > 100 |  | 
2 | Cc1cc(Cn2c(N3CCNCC3)nc3c(-c4cncnc4)cc(Cl)cc32)cc(C)c1F |  |  | Kd [2]: 0.35 µM
3 | Cc1cc(Cn2c(N3CCNCC3)nc3c(N4CCCCC4)cc(Cl)cc32)cc(C)c1F |  |  | Kd [2]: 0.2 µM
4 | Cc1cc(Cn2c(N3CCNCC3)nc3c(-c4cnccn4)cc(Cl)cc32)cc(C)c1F |  |  | Kd [2]: 0.39 µM
5 | Cc1cc(Cn2c(N3CCNCC3)nc3c(-c4cn[nH]c4)cc(Cl)cc32)cc(C)c1F |  |  | Kd [2]: 0.18 µM
6 | Cc1cc(Cn2c(N3CCNCC3)nc3c(-c4c(C)cccc4C)cc(Cl)cc32)cc(C)c1F |  |  | Kd [2]: 0.3 µM
7 | Cc1cc(Cn2c(N3CCNCC3)nc3c(-c4cccc(C(F)(F)F)c4)cc(Cl)cc32)cc(C)c1F |  |  | Kd [4]: 0.67 µM
8 | Cc1cc(Cn2c(N3CCNCC3)nc3c(-c4cccnn4)cc(Cl)cc32)cc(C)c1F |  |  | Kd [2]: 0.45 µM
9 | Cc1cc(Cn2c(N3CCNCC3)nc3c(-c4cccnc4)cc(Cl)cc32)cc(C)c1F |  |  | Kd [4]: 0.33 µM
10 | Cc1cc(Cn2c(N3CCNCC3)nc3c(N4CCC[C@@H]4CO)cc(Cl)cc32)cc(C)c1F |  |  | Kd [2]: 0.38 µM
11 | Cc1cc(Cn2c(N3CCNCC3)nc3c(-c4ccccc4C(C)C)cc(Cl)cc32)cc(C)c1F |  |  | Kd [4]: 0.39 µM
12 | Cc1cc(Cn2c(N3CCNCC3)nc3c(-c4ccccc4C(F)(F)F)cc(Cl)cc32)cc(C)c1F |  |  | Kd [4]: 0.15 µM
13 | Cc1cc2nc(C3CCNCC3)n(Cc3ccc(F)c(Cl)c3)c2cc1C | 5.6 | 128 | 
14 | Fc1ccc(Cn2c(N3CCNCC3)nc3ccc(C(F)(F)F)cc32)cc1Cl | 4.4 | 78 | 
15 | Cc1cc2nc(N3CCNCC3)n(Cc3ccc(F)c(Cl)c3)c2cc1C | 2.2 | 211 | Activity [5]: Active; Activity [6]: Active; Activity [7]: Active; Activity [8]: Active; EC50 [9]: 21.3 µM; EC50 [10]: 29.1 µM
16 | Cc1cc(Cn2c(N3CCNCC3)nc3c(N4CCC[C@H]4CO)cc(Cl)cc32)cc(C)c1F |  |  | Kd [2]: 0.31 µM
17 | Fc1ccc(CN2C3=NCCCN3c3ccccc32)cc1 | 63 | 40 | 

Row | Compound | EC50 [1] [µM] | Activity [3] [%] | further results
18 | Fc1ccc(Cn2c(N3CCNCC3)nc3ccccc32)cc1Cl | 5.4 | 109 | Activity [5]: inactive; Activity [6]: Active; Activity [7]: inactive; Activity [8]: Active; EC50 [9]: 21 µM; EC50 [10]: 51.4 µM
19 | Cc1cc(Cn2c(N3CCNCC3)nc3c(-c4cncnc4C(C)C)cc(Cl)cc32)cc(C)c1F |  |  | Kd [2]: 0.1 µM; Activity [5]: Active; Activity [6]: Active; Activity [7]: Active; Activity [8]: Active; EC50 [9]: 8.8 µM; EC50 [10]: 13.9 µM
20 | Cc1ccccc1-c1cc(Cl)cc2c1nc(N1CCNCC1)n2Cc1cc(C)c(F)c(C)c1 |  |  | Kd [2]: 0.21 µM
21 | Cc1cc(Cn2c(N3CCNCC3)nc3c(-c4ccccc4C4CCC4)cc(Cl)cc32)cc(C)c1F |  |  | Kd [4]: 0.44 µM
22 | Cc1cc(Cn2c(N3CCNCC3)nc3c(C4=CCNCC4)cc(Cl)cc32)cc(C)c1F |  |  | Kd [4]: 0.25 µM
23 | Cc1cc2nc(NCCN)n(Cc3ccc(F)c(Cl)c3)c2cc1C | 1.9 | 114 | 
24 | Fc1ccc(Cn2c(N3CCNCC3)nc3ccc(C4CC4)cc32)cc1Cl | 24.3 | 65 | 
25 | Cc1cc(Cn2c(N3CCNCC3)nc3c(N4CCC[C@@H]4CN)cc(Cl)cc32)cc(C)c1F |  |  | Kd [2]: 0.24 µM
26 | CCc1ccccc1-c1cc(Cl)cc2c1nc(N1CCNCC1)n2Cc1cc(C)c(F)c(C)c1 |  |  | Kd [4]: 0.21 µM
27 | Cc1cc(Cn2c(N3CCNCC3)nc3c(N4CCOCC4)cc(Cl)cc32)cc(C)c1F |  |  | Kd [2]: 0.13 µM
28 | Cc1cc(Cn2c(N3CCNCC3)nc3c(N4CCC[C@H]4CN)cc(Cl)cc32)cc(C)c1F |  |  | Kd [2]: 0.14 µM; Activity [5]: Active; Activity [6]: Active; Activity [7]: Active; Activity [8]: Active; EC50 [9]: 3.2 µM; EC50 [10]: 7.3 µM
29 | Cc1cc(Cn2c(N3CCNCC3)nc3c(-c4ccc(C(F)(F)F)cc4)cc(Cl)cc32)cc(C)c1F |  |  | Kd [4]: 1.05 µM
30 | Cc1cc(Cn2c(N3CCNCC3)nc3c(N4CCC(N)CC4)cc(Cl)cc32)cc(C)c1F |  |  | Kd [4]: 0.24 µM
31 | Cc1cc2c(cc1C)N(Cc1ccccc1)C1=NCCCN12 | 23.2 | 64 | 
32 | Cc1cc(Cn2c(N3CCNCC3)nc3c(-c4ccccc4CO)cc(Cl)cc32)cc(C)c1F |  |  | Kd [2]: 0.14 µM
33 | Cc1cc2nc(NC3CCNCC3)n(Cc3ccc(F)c(Cl)c3)c2cc1C | 37.1 | 129 | 
34 | Cc1cc(Cn2c(N3CCNCC3)nc3c(-c4ccncc4)cc(Cl)cc32)cc(C)c1F |  |  | Kd [2]: 0.24 µM

Further lines, with some results ahead:

Row | EC50 [1] [µM] | Activity [3] [%] | Compound | further results
35 | 8.6 | 122 | Cc1cc2nc(N3CCNCC3)n(Cc3ccccc3)c2cc1C | 
36 | 6.6 | 114 | Cc1cc2nc(N3CCC(N)CC3)n(Cc3ccc(F)c(Cl)c3)c2cc1C | 
37 | 8.1 | 263 | Cc1cc2nc(N3CCNCC3)n(Cc3ccc(F)c(C(F)(F)F)c3)c2cc1C | 
38 | 4.1 | 190 | Cc1cc2nc(N3CCNCC3)n(Cc3ccc(F)c(C)c3)c2cc1C | 
39 | 26 | 143 | Cc1cc2nc(N3CCN(C)CC3)n(Cc3ccc(F)c(Cl)c3)c2cc1C | 
40 | 3 | 200 | Cc1cc2nc(N3CCNCC3)n(Cc3ccc(F)c(Cl)c3)c2cc1Cl | 
41 | 12.4 | 164 | Cc1cc2nc(N3CCNCC3)n(Cc3ccc(Cl)cc3)c2cc1C | 
42 | 3.7 | 270 | Cc1cc2nc(N3CCNCC3)n(Cc3cc(C)c(F)c(C)c3)c2cc1C | 
43 | 1.3 | 115 | Fc1ccc(Cn2c(N3CCNCC3)nc3ccc(Br)cc32)cc1Cl | 
44 | 1 | 109 | Fc1ccc(Cn2c(N3CCNCC3)nc3ccc(Cl)cc32)cc1Cl | 
45 | 36.6 | 93 | Cc1ccc(Cn2c(N3CCNCC3)nc3cc(C)c(C)cc32)cc1 | 
46 | 5.9 | 183 | Cc1cc2nc(N3CCNCC3)n(Cc3ccc(F)c(F)c3)c2cc1C | 
47 | 5.9 | 130 | Cc1cc2nc(N3CCNCC3)n(Cc3ccc(F)cc3)c2cc1C | 
48 | 11.7 | 151 | Cc1cc2nc(N3CCNCC3)n(Cc3ccc(F)c(C4CC4)c3)c2cc1C | 
49 | 19.6 | 148 | Cc1cc2nc(N3CCNCC3)n(Cc3ccc(C(F)(F)F)cc3)c2cc1C | 
50 | 8.5 | 176 | Cc1cc2nc(N3CCCNCC3)n(Cc3ccc(F)c(Cl)c3)c2cc1C | 
51 | 2.4 | 106 | Cc1ccc2nc(N3CCNCC3)n(Cc3ccc(F)c(Cl)c3)c2c1 | 
